In ChEMBL document CHEMBL1126317, “2-(aminoalkyl)-5-nitropyrazolo[3,4,5-kl]acridines, a new class of anticancer agents” (1992):
pIC50: −log10 of the molar value. Activity calls are given as the source filed them. The rule behind the calls is not given here.

Assays:
Mus musculus [1] = experiment: In vivo antitumor activity of the compound(ip, 50 mg/kg for 5 days) against CD2F1 mice implanted intraperitoneally with P388 leukemia cells.; type: functional; conditions: route intraperitoneal
Mus musculus [2] = experiment: In vivo antitumor activity of the compound(ip, 25 mg/kg for 5 days) against CD2F1 mice implanted intraperitoneally with P388 leukemia cells.; type: functional; conditions: route intraperitoneal
L1210 [3] = experiment: In vitro antitumor activity against L1210 leukemia cell line.; type: functional; conditions: Mus musculus, read-out: ID50 (the source's name)
Mus musculus [4] = experiment: In vivo antitumor activity of the compound(ip, 3.13 mg/kg for 5 days) against CD2F1 mice implanted intraperitoneally with P388 leukemia cells.; type: functional; conditions: route intraperitoneal
L1210 [5] = experiment: In vitro antitumor activity against L1210 leukemia cell line; IA= Inactive; type: functional, cell-based; conditions: Mus musculus
Mus musculus [6] = experiment: In vivo antitumor activity of the compound(ip, 3.12 mg/kg for 5 days) against CD2F1 mice implanted intraperitoneally with P388 leukemia cells; Day 30 survivors=3/6; type: functional; conditions: route intraperitoneal
Mus musculus [7] = experiment: In vivo antitumor activity of the compound(ip, 3.12 mg/kg for 5 days) against CD2F1 mice implanted intraperitoneally with P388 leukemia cells.; type: functional; conditions: route intraperitoneal
Mus musculus [8] = experiment: In vivo antitumor activity of the compound(ip, 12.5 mg/kg for 5 days) against CD2F1 mice implanted intraperitoneally with P388 leukemia cells; Day 30 survivors=1/6; type: functional; conditions: route intraperitoneal
HCT-8 [9] = experiment: In vitro antitumor activity against HCT-8 colon cancer cell line.; type: functional; conditions: Homo sapiens, read-out: ID50 (the source's name)
[10] = Ratio of the ID50's showing antitumor activity against HCT-8 and L1210 leukemia cell lines.; type: functional
Outline: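 Ratio taken as ID50 in HCT-8 cells divided by ID50 in L1210 cells, both ID50s expressed as molar concentrations.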

Mus musculus [11] = experiment: In vivo antitumor activity of the compound(ip, 25 mg/kg for 5 days) against CD2F1 mice implanted intraperitoneally with P388 leukemia cells; Day 30 survivors=2/6; type: functional; conditions: route intraperitoneal
Mus musculus [12] = experiment: In vivo antitumor activity of the compound(ip, 100 mg/kg for 5 days) against CD2F1 mice implanted intraperitoneally with P388 leukemia cells.; type: functional; conditions: route intraperitoneal
Mus musculus [13] = experiment: In vivo antitumor activity of the compound(ip, 12.5 mg/kg for 5 days) against CD2F1 mice implanted intraperitoneally with P388 leukemia cells.; type: functional; conditions: route intraperitoneal
Mus musculus [14] = experiment: In vivo antitumor activity of the compound(ip, 50 mg/kg for 5 days) against CD2F1 mice implanted intraperitoneally with P388 leukemia cells; Day 30 survivors=1/6; type: functional; conditions: route intraperitoneal
Mus musculus [15] = experiment: In vivo antitumor activity of the compound(ip, 6.25 mg/kg for 5 days) against CD2F1 mice implanted intraperitoneally with P388 leukemia cells.; type: functional; conditions: route intraperitoneal
Mus musculus [16] = experiment: In vivo antitumor activity of the compound(ip, 50 mg/kg for 5 days) against CD2F1 mice implanted intraperitoneally with P388 leukemia cells; Day 30 survivors=3/6; type: functional; conditions: route intraperitoneal
Mus musculus [17] = experiment: In vivo antitumor activity of the compound(ip, 3.12 mg/kg for 5 days) against CD2F1 mice implanted intraperitoneally with P388 leukemia cells; Day 30 survivors=2/6; type: functional; conditions: route intraperitoneal
Mus musculus [18] = experiment: In vivo antitumor activity of the compound(ip, 6.25 mg/kg for 5 days) against CD2F1 mice implanted intraperitoneally with P388 leukemia cells; Day 30 survivors=1/6; type: functional; conditions: route intraperitoneal
HCT-8 [19] = experiment: In vitro antitumor activity against HCT-8 human colon line; IA= Inactive; type: functional, cell-based
Mus musculus [20] = experiment: In vivo antitumor activity of the compound(ip, 200 mg/kg for 5 days) against CD2F1 mice implanted intraperitoneally with P388 leukemia cells.; type: functional; conditions: route intraperitoneal

Cc1ccc2c(c1)-c1nn(CCNCCO)c3ccc([N+](=O)[O-])c(c13)N2.Cl
T/C (Mus musculus [1]): 115%

CCN(CC)CCN1Nc2c3cc(OC)c(Cl)cc3nc3c([N+](=O)[O-])ccc1c23.CS(=O)(=O)O
T/C (Mus musculus [2]): 112%
pIC50 (L1210 [3]): 6.57

CCOC(=O)Oc1ccc2c(c1)-c1nn(CCN(CC)CC)c3ccc([N+](=O)[O-])c(c13)N2.CS(=O)(=O)O
T/C (Mus musculus [4]): 243%

CCN(CC)CCN1Nc2c3cc(O)c(Cl)cc3nc3c([N+](=O)[O-])ccc1c23.CS(=O)(=O)O
T/C (Mus musculus [1]): 125%
pIC50 (L1210 [3]): 6.82

COc1ccc2c(c1)-c1nn(CCO)c3ccc([N+](=O)[O-])c(c13)N2
ID50 (L1210 [5]): inactive

CC(=O)Oc1ccc2nc3c([N+](=O)[O-])ccc4c3c(c2c1)NN4CCN(C)C.CS(=O)(=O)O
Activity (Mus musculus [6]): 3
T/C (Mus musculus [7]): 265%
pIC50 (L1210 [3]): 8.92

CCOc1ccc2c(c1)-c1nn(CCN(C)C)c3ccc([N+](=O)[O-])c(c13)N2.CS(=O)(=O)O
Activity (Mus musculus [8]): 1

CN(C)CCCN1Nc2c3cc(O)ccc3nc3c([N+](=O)[O-])ccc1c23.CS(=O)(=O)O
Activity (Mus musculus [6]): 3
T/C (Mus musculus [7]): 270%
pIC50 (HCT-8 [9]): 7.92
Ratio [10]: 6.7
pIC50 (L1210 [3]): 8.74

COc1ccc2c(c1)-c1nn(CCN3CCCC3)c3ccc([N+](=O)[O-])c(c13)N2.CS(=O)(=O)O
T/C (Mus musculus [2]): 211%
pIC50 (L1210 [3]): 6.80

COc1cc(OC)c2c(c1)-c1nn(CCN(C)C)c3ccc([N+](=O)[O-])c(c13)N2
pIC50 (L1210 [3]): 6.68

COc1ccc2c(c1)-c1nn(CCNCCO)c3ccc([N+](=O)[O-])c(c13)N2
pIC50 (L1210 [3]): 6.35

COc1ccc2c(c1)-c1nn(CCCN(C)C)c3ccc([N+](=O)[O-])c(c13)N2.CS(=O)(=O)O
Activity (Mus musculus [11]): 2
Ratio [10]: 0.33

CCN(CC)CCN1Nc2c3c(OC)cc(OC)cc3nc3c([N+](=O)[O-])ccc1c23.CS(=O)(=O)O
T/C (Mus musculus [1]): 94%
pIC50 (L1210 [3]): 6.31

CCN(CC)CCN1Nc2c3cccc(OC)c3nc3c([N+](=O)[O-])ccc1c23.CS(=O)(=O)O
T/C (Mus musculus [12]): 111%
pIC50 (L1210 [3]): 6.19

CCOc1ccc2c(c1)-c1nn(CCCN(C)C)c3ccc([N+](=O)[O-])c(c13)N2.CS(=O)(=O)O
T/C (Mus musculus [13]): 236%
pIC50 (L1210 [3]): 6.66

CS(=O)(=O)O.O=[N+]([O-])c1ccc2c3c(nn2CCN2CCCC2)-c2cc(O)ccc2Nc13
T/C (Mus musculus [7]): 250%
pIC50 (L1210 [3]): 8.52

CCNCCN1Nc2c3cc(OC)ccc3nc3c([N+](=O)[O-])ccc1c23.CS(=O)(=O)O
Activity (Mus musculus [14]): 1
T/C (Mus musculus [1]): 240%
pIC50 (HCT-8 [9]): 6.92
Ratio [10]: 0.57
pIC50 (L1210 [3]): 6.68

CN(C)CCCN1Nc2c3ccc(O)cc3nc3c([N+](=O)[O-])ccc1c23.Cl
T/C (Mus musculus [1]): 140%
pIC50 (L1210 [3]): 5.17

CCN(CC)CCN1Nc2c3ccccc3nc3c([N+](=O)[O-])ccc1c23.CS(=O)(=O)O
T/C (Mus musculus [15]): 165%
pIC50 (L1210 [3]): 6.72

CCN(CC)CCN1Nc2c3cc(OCc4ccccc4)ccc3nc3c([N+](=O)[O-])ccc1c23.CS(=O)(=O)O
T/C (Mus musculus [1]): 200%
pIC50 (L1210 [3]): 7.57

Cl.O=[N+]([O-])c1ccc2c3c(c4ccccc4nc13)NN2CCNCCO
T/C (Mus musculus [2]): 235%
pIC50 (L1210 [3]): 6.66

CN(C)CCCN1Nc2c3ccccc3nc3c([N+](=O)[O-])ccc1c23.CS(=O)(=O)O
T/C (Mus musculus [13]): 214%
pIC50 (L1210 [3]): 6.72
Activity (Mus musculus [8]): 1

CCN(CC)CCN1Nc2c3cc(OC)cc(OC)c3nc3c([N+](=O)[O-])ccc1c23.CS(=O)(=O)O
T/C (Mus musculus [1]): 88%
pIC50 (L1210 [3]): 6.12

CCCCOc1ccc2c(c1)-c1nn(CCN(CC)CC)c3ccc([N+](=O)[O-])c(c13)N2.CS(=O)(=O)O
T/C (Mus musculus [13]): 209%
pIC50 (L1210 [3]): 7.92

COc1ccc2c(c1)-c1nn(CCN(C)C)c3ccc([N+](=O)[O-])c(c13)N2.CS(=O)(=O)O
Activity (Mus musculus [16]): 3
pIC50 (L1210 [3]): 6.40

CN(C)CCN1Nc2c3cc(OC(=O)C(C)(C)C)ccc3nc3c([N+](=O)[O-])ccc1c23.CS(=O)(=O)O
Activity (Mus musculus [17]): 2
T/C (Mus musculus [7]): 236%
pIC50 (L1210 [3]): 8.54

CCOc1ccc2c(c1)-c1nn(CCN(CC)CC)c3ccc([N+](=O)[O-])c(c13)N2.CS(=O)(=O)O
T/C (Mus musculus [13]): 220%
pIC50 (L1210 [3]): 6.10

CCN(CC)CCCN1Nc2c3cc(OC)ccc3nc3c([N+](=O)[O-])ccc1c23.CS(=O)(=O)O
T/C (Mus musculus [2]): 210%
pIC50 (L1210 [3]): 5.89

CCCC(=O)Oc1ccc2c(c1)-c1nn(CCN(CC)CC)c3ccc([N+](=O)[O-])c(c13)N2.CS(=O)(=O)O
Activity (Mus musculus [18]): 1
pIC50 (L1210 [3]): 8.37

CCN(CC)CCN1Nc2c3ccc(O)cc3nc3c([N+](=O)[O-])ccc1c23.CS(=O)(=O)O
T/C (Mus musculus [2]): 130%
pIC50 (L1210 [3]): 7.08

CCCCOc1ccc2c(c1)-c1nn(CCNCCO)c3ccc([N+](=O)[O-])c(c13)N2.CS(=O)(=O)O
T/C (Mus musculus [13]): 175%
pIC50 (L1210 [3]): 6.19

CC(=O)Oc1ccc2nc3c([N+](=O)[O-])ccc4c3c(c2c1)NN4CCCN(C)C.CS(=O)(=O)O
Activity (Mus musculus [17]): 2
T/C (Mus musculus [7]): 252%
pIC50 (L1210 [3]): 8.72

CN(C)CCN1Nc2c3cc(O)ccc3nc3c([N+](=O)[O-])ccc1c23.CS(=O)(=O)O
Activity (Mus musculus [17]): 2
T/C (Mus musculus [7]): 228%
pIC50 (L1210 [3]): 8.57

CN(C)CCN1Nc2c3cc(N(C)C)ccc3nc3c([N+](=O)[O-])ccc1c23.CS(=O)(=O)O
T/C (Mus musculus [2]): 189%
pIC50 (L1210 [3]): 6.22

CCN(CC)CCOc1ccc2c(c1)-c1nn(CCN(CC)CC)c3ccc([N+](=O)[O-])c(c13)N2.CS(=O)(=O)O
T/C (Mus musculus [1]): 118%
pIC50 (L1210 [3]): 6.30

CCN(CC)CCN1Nc2c3ccc(OCc4ccccc4)cc3nc3c([N+](=O)[O-])ccc1c23.CS(=O)(=O)O
T/C (Mus musculus [13]): 87%
pIC50 (L1210 [3]): 6.74

CCCOc1ccc2c(c1)-c1nn(CCN(CC)CC)c3ccc([N+](=O)[O-])c(c13)N2.CS(=O)(=O)O
T/C (Mus musculus [2]): 273%
Activity (Mus musculus [11]): 2
pIC50 (L1210 [3]): 6.34

CCN(CC)CCN1Nc2c3cc4c(cc3nc3c([N+](=O)[O-])ccc1c23)OCO4.CS(=O)(=O)O
T/C (Mus musculus [1]): 173%
pIC50 (L1210 [3]): 6.80

CCN(CC)CCN1Nc2c3cc(SC)ccc3nc3c([N+](=O)[O-])ccc1c23.CS(=O)(=O)O
T/C (Mus musculus [1]): 114%
pIC50 (HCT-8 [9]): 6.46
Ratio [10]: 0.32
pIC50 (L1210 [3]): 5.96

COc1ccc2c(c1Cl)-c1nn(CCCN(C)C)c3ccc([N+](=O)[O-])c(c13)N2.CS(=O)(=O)O
Activity (Mus musculus [18]): 1
T/C (Mus musculus [15]): 221%
pIC50 (L1210 [3]): 7.00

CCN(CC)CCN1Nc2c3cc(OC)c(OC)cc3nc3c([N+](=O)[O-])ccc1c23.CS(=O)(=O)O
T/C (Mus musculus [12]): 126%
pIC50 (L1210 [3]): 5.96

C=CCOc1ccc2nc3c([N+](=O)[O-])ccc4c3c(c2c1)NN4CCCN(C)C.CS(=O)(=O)O
T/C (Mus musculus [13]): 221%
pIC50 (L1210 [3]): 5.66

CCN(CC)CCN1Nc2c3cc(C)ccc3nc3c([N+](=O)[O-])ccc1c23.CS(=O)(=O)O
T/C (Mus musculus [12]): 136%
pIC50 (L1210 [3]): 6.07

COc1ccc2c(c1)-c1nn(CCCl)c3ccc([N+](=O)[O-])c(c13)N2
ID50 (HCT-8 [19]): inactive
ID50 (L1210 [5]): inactive

CCN(CC)CCN1Nc2c3c(O)cccc3nc3c([N+](=O)[O-])ccc1c23.CS(=O)(=O)O
T/C (Mus musculus [20]): 117%
pIC50 (L1210 [3]): 6.22
